Bioassay records: PubChem BioAssay, several laboratories
This excerpt belongs to a sample that is enriched for hits.
S1P4 ag = S1P4 receptor agonists, primary screen, cell-based | Sphingosine 1-phosphate receptor 4 (Homo sapiens), O95977 | activation, % at 4.98 µM | 220,000 compounds, 0.35% hits | AID 1509, 2009 | S1P4-expressing cell line, agonist reporter assay; in the data active means activation above about 11%;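 further: 0% = DMSO vehicle and 100% = reference agonist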
Target sequence (O95977 whole entry, looked up): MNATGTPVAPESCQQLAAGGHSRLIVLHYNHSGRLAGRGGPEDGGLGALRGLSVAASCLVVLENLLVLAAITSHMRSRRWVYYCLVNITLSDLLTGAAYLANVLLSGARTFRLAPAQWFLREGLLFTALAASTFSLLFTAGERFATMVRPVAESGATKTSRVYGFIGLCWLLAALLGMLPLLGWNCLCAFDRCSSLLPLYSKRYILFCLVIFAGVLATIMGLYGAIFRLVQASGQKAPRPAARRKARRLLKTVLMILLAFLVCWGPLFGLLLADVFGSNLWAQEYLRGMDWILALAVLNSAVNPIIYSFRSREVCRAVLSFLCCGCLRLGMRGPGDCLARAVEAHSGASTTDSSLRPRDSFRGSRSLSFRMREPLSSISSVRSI
Mdm2 ligase inh = MDM2-luciferase reporter signal enhancers, primary screen, MDM2 E3 ligase inhibitor project, cell-based, luminescence, 1536-well | cell-based MDM2 ubiquitination luciferase reporter, 2 h; 0 = plate control, 100 = twice control, blank-subtracted | signal enhancement, % at 5 µM | 210,000 compounds, 0.11% hits;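 active means signal enhancement of 30% or more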;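 further: luminescence tracks abundance of the self-degrading MDM2-luciferase fusion protein; higher signal means inhibition of MDM2 E3 ligase activity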
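Material: stable MDM2–luciferase fusion reporter cells / Quantity: 2000 cells/well / Dosing: single 5 µM compound dose, 0.2% final DMSO / Buffer or medium: DMEM / Schedule: 4 h cell settling then 2 h compound exposure, 37 °C / Detection: luminescence with SteadyLite reagent, 15 min at room temperature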
S1P4 antagonist = S1P4 receptor antagonists, primary screen, cell-based. AID 1510, 2009. S1P4-expressing cells, antagonist mode, reporter read-out. inhibition, % at 4.98 µM. 220,000 compounds, 0.26% hits. Sphingosine 1-phosphate receptor 4 (Homo sapiens), O95977; in the data active means inhibition above about 29%;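 further: 0% = wells stimulated with agonist and 100% = vehicle wells without agonist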
S1P3 antagonist = S1P3 receptor antagonists, primary screen, cell-based. 170,000 compounds, 0.27% hits. AID 485, 2006. Sphingosine 1-phosphate receptor 3 (Homo sapiens), Q99500. CHO S1P3 NFAT-BLA reporter, FRET fluorescence, antagonist mode. inhibition, % at 4.98 µM;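 active means inhibition above the plate cutoff, the mean inhibition of test wells on that plate plus 3 SD, cut at about 28% in these data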;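 further: cells challenged with S1P at its EC80 of 0.8 µM; blue over green emission ratio from cleaved BLA substrate after 4 h stimulation; 0% = S1P-stimulated wells and 100% = unstimulated DMSO-only wells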
L major viab = Leishmania major promastigote growth inhibition, primary screen; Leishmania major promastigotes, resazurin fluorescence viability; inhibition, % at 10 µM; 200,000 compounds, 9% hits; AID 1063, 2008; in the data active means inhibition above about 50%;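 further: promastigotes grown with compound for 44 hours at 28 °C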
* hit, by the source's call; . = not tested or not shown.

SMILES | S1P4 ag | Mdm2 ligase inh | S1P4 antagonist | S1P3 antagonist | L major viab
CC(C)(C)C(=O)Nc1cc(NC(=O)C(C)(C)C)cc(C(=O)Nc2cc(C(=O)O)cc(C(=O)O)c2)c1 | -2.5 | . | -10.7 | -7.8 | -5.3
NNC(=O)c1ccccc1OCc1ccccc1 | 1.1 | -12.9 | -10.8 | -10.5 | .
c1coc(CNc2c3c(nc4ccccc24)CCC3)c1 | -1.1 | -26.3 | 1.5 | 13.7 | 88.4*
CCC(C)n1c(-c2cccs2)nc2nc3ccccc3nc21 (stereo not given) | 0.9 | -24.0 | -13.6 | -14.8 | 67.0*
Cc1ccc(S(=O)(=O)CC(C)N2CCN(C3CCCCC3)CC2)cc1 (stereo not given) | 2.5 | 1.9 | 2.4 | . | 90.4*
c1ccc(Cn2c(CNc3nc4ccccc4n3CCN3CCCCC3)nc3ccccc32)cc1 | 3.0 | -7.4 | -3.1 | . | 99.7*
CCSc1nc(-c2cccnc2)ccc1C#N | 1.2 | -3.8 | -13.2 | -6.0 | 76.5*
CCCn1c(SCC(=O)NCc2ccccc2Cl)n[nH]c1=O | 2.2 | -12.5 | -22.5 | 0.7 | -1.3
Cn1cc([N+](=O)[O-])c(C(=O)NCc2ccccc2)n1 | 1.5 | -20.1 | -13.2 | -5.2 | .
O=C(COC(=O)C(Cc1ccccc1)NC(=O)c1ccc(Cl)cc1)c1ccc(Cl)cc1 (stereo not given) | -0.5 | -8.0 | -16.5 | 3.8 | 54.0*
Cc1ccc(C(=O)Nc2ccccc2SCC2CSc3nc4ccccc4c(=O)n32)cc1 (stereo not given) | 0.8 | -21.6 | 7.8 | . | 50.4*
Cn1c(SCC(=O)NCc2ccc(F)cc2)nc2c([nH]c3ccccc32)c1=O | 1.4 | -15.6 | -17.4 | -3.7 | -2.6
CCN(CC)S(=O)(=O)c1cccc(-c2nnc(SCC(=O)NC3CCCCCCC3)n2N)c1 | 0.7 | -17.6 | -2.2 | . | -1.8
N#CCSc1nnc(Nc2ccccc2)s1 | 0.2 | . | -1.0 | . | 64.9*
CCOC(=O)c1c(NC(=O)CSc2nncs2)sc(C)c1-c1ccccc1 | 0.3 | 2.9 | -18.6 | -11.9 | 75.5*
Cc1cc2oc(=O)cc(CN3CCN(Cc4ccc5c(c4)OCO5)CC3)c2cc1C | 1.3 | 0.5 | -11.4 | 9.4 | 94.4*
CCOC(=O)C1=C(N)OC2=C(C(=O)CC(C)(C)C2)C1c1cccs1 (stereo not given) | -1.0 | -5.3 | -8.5 | . | 8.8
Cc1cc(C)n2nc(C(=O)Nc3cccc(S(=O)(=O)N4CCCC4)c3)nc2n1 | 2.0 | . | 1.1 | -18.6 | .
Cc1ccc(S(=O)(=O)N2CCCCC2)cc1NC(=O)c1ccccn1 | -1.1 | . | 12.8 | 3.9 | .
Cc1c(C#N)c(NC(=O)CCl)n(Cc2cccs2)c1C | 1.8 | -18.6 | 1.3 | -12.8 | 79.6*
CN1/C(=C/C2CC(=O)N(c3ccc([N+](=O)[O-])cc3)C2=O)C(C)(C)c2ccccc21 (stereo not given) | -2.5 | 5.0 | 1.8 | . | -0.4
CCOc1ccc(C2=C(C=Nc3c(C)n(C)n(-c4ccccc4)c3=O)C(c3ccc(F)cc3)c3ccccc3O2)cc1 (stereo not given) | -0.2 | -15.9 | -13.6 | . | 56.8*
COc1cc2c(cc1NC(=O)CN(C)Cc1ccc(OC)c(OC)c1)oc1ccccc12 | 1.1 | -13.3 | -8.8 | 14.4 | 28.4
Cc1ccc(C(=O)NNc2cc(N3CCCC3)nc(N3CCCC3)n2)cc1 | 1.8 | -13.9 | -6.6 | . | 100.4*
Cc1cc(Br)c(NC(=O)COC(=O)CSc2nnc(-c3ccc(Cl)cc3)o2)c(Br)c1 | -0.2 | -9.4 | 1.3 | -13.9 | 52.3*
SMILES | S1P4 ag | Mdm2 ligase inh | S1P4 antagonist | S1P3 antagonist | L major viab
CC(C)(C)NS(=O)(=O)c1ccc(NC(=O)C(Sc2ccccc2)c2ccccc2)cc1 (stereo not given) | -3.0 | -14.0 | 9.3 | . | 55.7*
CCCOC(=O)c1cc(NC(=O)/C=C/c2ccccc2)ccc1O | 0.5 | -10.1 | -7.5 | 4.6 | 2.8
CN(C)c1nc2ccccc2c(N)c1-c1ccccc1 | -1.8 | . | -18.6 | 22.4 | 95.9*
CC(=O)c1ccc(NC(=O)Cn2nc(C)c([N+](=O)[O-])c2C)cc1 | 1.0 | -6.8 | 1.2 | 2.4 | 17.4
CC(Nc1nc(N2CCCCC2)nc2ccccc12)c1ccccc1 (stereo not given) | -3.7 | -0.6 | 19.2 | . | 100.4*
CCOC(=O)C1CCC(CNCc2ccc(Cl)cc2)CC1 (stereo not given) | 7.5 | -8.9 | 7.7 | -1.7 | 92.2*
CCOC(=O)C1=C(C)OC(N)=C(C#N)C1c1cc2c(cc1[N+](=O)[O-])OCO2 (stereo not given) | 1.2 | -3.5 | 7.3 | 3.4 | 21.2
Cc1ccc(C(=O)c2c(NC(=O)CSc3nnc(N)s3)sc3c2CCCC3)cc1 | -0.5 | -2.5 | -17.7 | -0.5 | 75.5*
Cc1nc(NC(=O)c2ccccc2)sc1-c1csc(N)n1 | 1.7 | -36.8 | -0.6 | 41.9 | 15.3
O=[N+]([O-])c1ccc([N+](=O)[O-])c(Nc2ccc(N3CCOCC3)cc2)c1 | -0.5 | 4.3 | -13.6 | -12.7 | -1.5
CCOC(=O)C1CCN(C(=O)COc2ccc(S(=O)(=O)NC(C)(C)C)cc2)CC1 | 0.5 | 8.7 | -19.2 | -25.7 | 1.7
CCOC(=O)C1=CN(Cc2ccc(OC)cc2)C=C(C(=O)OCC)C1c1cccs1 | 2.1 | -11.3 | -18.3 | -6.3 | 100.1*
CCCn1c(SCC(=O)Nc2cc(S(=O)(=O)N(C)C)ccc2OC)n[nH]c1=O | 0.7 | 1.8 | -18.7 | -10.3 | -6.1
COc1ccc(C(=O)C2CCCN(Cc3cccn3-c3ccccn3)C2)c(OC)c1 (stereo not given) | -0.1 | 0.2 | -6.5 | -3.9 | 92.1*
O=C(c1ccccc1)N1CCN(c2ccc([N+](=O)[O-])c(NCc3cccnc3)c2)CC1 | -0.8 | -94.1 | -3.5 | 7.6 | 44.6
Cc1c(C)c2cc(Cl)c(O)c(CN3CCCC(C)C3)c2oc1=O (stereo not given) | 1.9 | -6.9 | -18.4 | . | -3.6
Cc1ccc(C(c2nnnn2CC2CCCO2)N2CCN(c3cccc(C)c3C)CC2)cc1 (stereo not given) | 2.7 | -26.0 | -8.4 | -9.7 | 58.9*
C=CCNCCOCCSc1ccc(Cl)cc1 | 0.8 | -5.6 | -13.8 | -2.2 | 98.9*
CC(C)c1nc(N2CCN(C(=O)c3ccccc3)CC2)c(C#N)c2c1COC(C)(C)C2 | -1.8 | -0.4 | -19.9 | -18.2 | 74.2*
CCOC(=O)C1(Cc2cccc(F)c2)CCN(C(=O)c2cnccn2)CC1 | 0.1 | -2.9 | -1.2 | -1.6 | -3.9
COc1cccc2sc(Nc3nnc(-c4cccs4)o3)nc12 | -0.7 | 2.2 | 2.9 | 14.4 | 95.6*
COc1ccccc1NS(=O)(=O)c1cc(NC(=O)c2cccs2)ccc1N1CCCC1 | 2.0 | -0.7 | 2.0 | 9.4 | 93.5*
COc1ccc2nc(/C=N/NC(=O)[C@H](C)NC(=O)OC(C)(C)C)ccc2c1 | -0.1 | -11.4 | -6.8 | -2.2 | 46.2
CC(C)CC(NC(=O)C(CO)NC(=O)C1CCC(=O)N1)C(N)=O (stereo not given) | 0.2 | -4.5 | -8.6 | -20.6 | -7.6
Cc1nn(-c2ccc(Cl)cc2)c(NC(=O)C(C)C)c(-c2ccccc2)c1=O | -3.9 | -4.0 | 16.3 | -9.2 | .
O=C(NC1=C(NC2CCS(=O)(=O)C2)C(=O)c2ccccc2C1=O)c1ccccc1 (stereo not given) | 1.1 | . | 2.2 | 14.2 | 99.4*
